High-throughput results (PubChem BioAssay)
In the library only some 2.8% were active in any assay of this set; here they are far more common.
PAFAH1B2 FP inh: PAFAH1B2 enzyme inhibitors, primary screen, biochemical, fluorescence polarization, human; Platelet-activating factor acetylhydrolase IB subunit alpha2 (Homo sapiens), P68402; recombinant PAFAH1B2, FP-rhodamine activity probe; inhibition, % at 3.39 µM; actives 1.2% (n = 340,000); AID 492953, 2010;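 active = inhibition above the mean of all tested compounds plus 3 SD, cut at about 24% in these data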;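 note: 0% = enzyme with DMSO and 100% = wells lacking PAFAH1B2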
Target sequence (P68402 whole entry, looked up): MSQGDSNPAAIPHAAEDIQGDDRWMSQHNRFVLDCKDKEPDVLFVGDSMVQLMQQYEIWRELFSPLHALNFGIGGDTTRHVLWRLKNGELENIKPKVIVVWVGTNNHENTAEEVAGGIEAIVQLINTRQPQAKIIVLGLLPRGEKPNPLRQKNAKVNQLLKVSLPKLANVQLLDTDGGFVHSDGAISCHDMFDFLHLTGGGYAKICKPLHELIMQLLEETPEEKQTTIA
pPAFAH FP inh: pPAFAH enzyme inhibitors, primary screen, biochemical, fluorescence polarization, human | Platelet-activating factor acetylhydrolase (Homo sapiens), Q13093 | recombinant pPAFAH, FP-rhodamine probe fluorescence polarization | inhibition, % at 3.39 µM | actives 1.5% (n = 330,000) | AID 463082, 2010;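 active = inhibition above the mean inhibition across the screen plus 3 SD, cut at about 25% in these data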;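 note: inhibitors block binding of the rhodamine activity-based probe so polarization drops; 0% = enzyme with DMSO and 100% = wells lacking pPAFAH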
ASAP1 GAP inh: inhibitors of human ASAP1 ArfGAP activity, primary screen, biochemical, fluorescence polarization. AID 624377, 2012. inhibition, % at 16.5 µM. actives 0.19% (n = 360,000). ASAP1-stimulated ARF1 GTP hydrolysis, GDP FP detection. Arf-GAP with SH3 domain, ANK repeat and PH domain-containing protein 1 (Homo sapiens), …; in the data active = inhibition above about 25%;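 note: 0% = vehicle with enzyme and substrate and 100% = no enzyme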
PAFAH1B3 FP inh: PAFAH1B3 enzyme inhibitors, primary screen, biochemical, fluorescence polarization, human | Platelet-activating factor acetylhydrolase IB subunit alpha1 (Homo sapiens), Q15102 | recombinant PAFAH1B3, FP-rhodamine probe | inhibition, % at 3.39 µM | actives 0.28% (n = 340,000) | AID 492972, 2010;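 active = inhibition above the screen-wide average of all tested compounds plus 3 SD, cut at about 25% in these data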;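 note: 0% = enzyme with DMSO only and 100% = wells lacking PAFAH1B3 protein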
Target sequence (Q15102 whole entry, looked up): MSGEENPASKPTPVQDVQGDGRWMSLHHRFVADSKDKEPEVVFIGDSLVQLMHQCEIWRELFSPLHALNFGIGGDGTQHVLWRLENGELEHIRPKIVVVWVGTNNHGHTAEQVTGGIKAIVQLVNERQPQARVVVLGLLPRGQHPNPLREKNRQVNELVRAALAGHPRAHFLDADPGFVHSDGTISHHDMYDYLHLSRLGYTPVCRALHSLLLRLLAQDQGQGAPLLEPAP
PAFAH2 FP inh: PAFAH2 enzyme inhibitors, primary screen, biochemical, fluorescence polarization, human. actives 0.99% (n = 340,000). inhibition, % at 3.39 µM. Platelet-activating factor acetylhydrolase 2, cytoplasmic (Homo sapiens), Q99487. recombinant PAFAH2, FP-rhodamine activity probe. AID 492956, 2010;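 active = inhibition above the mean over all tested compounds plus 3 SD, cut at about 30% in these data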;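 note: inhibitors block probe labeling of enzyme so polarization drops; 0% = enzyme with DMSO and 100% = wells lacking PAFAH2 protein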
ARFGAP1 inh: inhibitors of rat ARFGAP1 GAP activity, primary screen, biochemical, fluorescence polarization, GDP tracer; ADP-ribosylation factor GTPase-activating protein 1 (Rattus norvegicus), Q62848; Arfgap1-stimulated ARF1 GTP hydrolysis, GDP FP detection; inhibition, % at 16.5 µM; actives 0.26% (n = 360,000); AID 651572, 2012;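 active = inhibition above a per-plate limit, mean inhibition of low control wells plus 3 SD, cut at about 25% in these data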;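 note: 0% = DMSO wells with enzyme and 100% = wells lacking Arfgap1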
Target sequence (Q62848 1-136 limits assumed): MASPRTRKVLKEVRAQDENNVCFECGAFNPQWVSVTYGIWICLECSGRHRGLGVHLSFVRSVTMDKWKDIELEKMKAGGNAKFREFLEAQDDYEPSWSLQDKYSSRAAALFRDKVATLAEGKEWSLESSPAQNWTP
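Assay system: purified rat His6-Arfgap1 residues 1-136 (GAP domain); Reagent: human Δ17 ARF1 bound to GTP; Dosing: 16.5 µM single point, 1.26% DMSO; Times: GTP hydrolysis reaction 2 h at 25 °C; Signal: FP, GDP Alexa 633 tracer displaced from anti-GDP antibody, 620/688 nm; Measure: % inhibition from polarization.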
* marks the source's active call; other numbers are inactive results.

`COCCN(CC1CCCN(C2Cc3ccccc3C2)C1)C(=O)CCSC` (stereo unspecified) gave PAFAH1B2 FP inh -2.3, pPAFAH FP inh 2.1, ASAP1 GAP inh -4.1, PAFAH1B3 FP inh 9.0, PAFAH2 FP inh 18.5 and ARFGAP1 inh -6.0.
For O=C(Cn1nnc(-c2cc(C(F)(F)F)cc(C(F)(F)F)c2)n1)NNC(=S)Nc1ccc(Cl)cc1 the results were PAFAH1B2 FP inh 9.7, pPAFAH FP inh 27.2*, ASAP1 GAP inh 5.3, PAFAH1B3 FP inh 10.9, PAFAH2 FP inh 2.8 and ARFGAP1 inh 12.1.
`O=C1C(Cl)=C(NCCCO)C(=O)c2ccccc21` gave PAFAH1B2 FP inh 7.2, pPAFAH FP inh 0.4, ASAP1 GAP inh 0.6, PAFAH1B3 FP inh 12.4, PAFAH2 FP inh 0.6 and ARFGAP1 inh -10.9.
Cc1cc(=O)[nH]c(N/N=C/c2cc(C)n(CC(F)(F)F)c2C)n1 was read as PAFAH1B2 FP inh 7.4, pPAFAH FP inh 2.8, ASAP1 GAP inh 5.2, PAFAH1B3 FP inh 4.5, PAFAH2 FP inh 0.4 and ARFGAP1 inh -0.4.
Cc1ccc(S(=O)(=O)N2[C@@H](c3cccc(Cl)c3)C(C(=O)O)=CC[C@H]2c2cccs2)cc1 was read as PAFAH1B2 FP inh 26.7*, pPAFAH FP inh -4.0, ASAP1 GAP inh -8.7, PAFAH1B3 FP inh 7.0, PAFAH2 FP inh 7.3 and ARFGAP1 inh 8.7.
`Cc1ccc(CNC(=O)CN2C(=O)NC(C)(c3cccc(Br)c3)C2=O)cc1` (stereo unspecified) gave PAFAH1B2 FP inh -2.7, pPAFAH FP inh 2.6, ASAP1 GAP inh -6.5, PAFAH1B3 FP inh 0.8, PAFAH2 FP inh 1.9 and ARFGAP1 inh -5.8.
CN(C)c1ccc(C(c2ccc(N(C)C)cc2)C(O)c2ccccc2)cc1 (stereo unspecified) was read as PAFAH1B2 FP inh 5.5, ASAP1 GAP inh 4.2, PAFAH1B3 FP inh 10.8, PAFAH2 FP inh 4.0 and ARFGAP1 inh 9.0.
CC(C)C(NS(=O)(=O)c1cccc(C(F)(F)F)c1)C(=O)N1CCc2ccccc2C1 (stereo unspecified) was read as PAFAH1B2 FP inh 25.8*, pPAFAH FP inh -2.7, ASAP1 GAP inh 11.1, PAFAH1B3 FP inh 3.5, PAFAH2 FP inh 7.4 and ARFGAP1 inh -3.8.
CCn1nc(NS(=O)(=O)c2ccc([N+](=O)[O-])cc2)c2cc3cccc(C)c3nc21 was read as PAFAH1B2 FP inh 6.7, pPAFAH FP inh 27.7*, ASAP1 GAP inh -3.4, PAFAH1B3 FP inh 8.4, PAFAH2 FP inh 14.2 and ARFGAP1 inh -12.4.
`Cc1cccc(CNC(=O)C2CCCN(c3nn4c(=O)cc(C)nc4s3)C2)c1` (stereo unspecified) gave PAFAH1B2 FP inh 3.2, pPAFAH FP inh -4.4, ASAP1 GAP inh -0.3, PAFAH1B3 FP inh 3.5, PAFAH2 FP inh 0.5 and ARFGAP1 inh 10.6.
COc1ccc(CNC(=O)c2noc(C)c2[N+](=O)[O-])cc1 was read as PAFAH1B2 FP inh 2.2, pPAFAH FP inh 3.3, ASAP1 GAP inh 6.6, PAFAH1B3 FP inh 12.7, PAFAH2 FP inh -6.9 and ARFGAP1 inh -9.0.
`Cc1cccc(NC(=O)CNC(=O)[C@H](CCc2ccccc2)NC(=O)[C@H]2O[C@@H](n3cnc4c(N)ncnc43)[C@H](O)[C@@H]2O)c1C` gave ASAP1 GAP inh 1.4 and ARFGAP1 inh -9.4.
Screening O=C(CSc1ccc(F)cc1)NCCSc1ccccc1 returned PAFAH1B2 FP inh 28.3*, pPAFAH FP inh 5.6, ASAP1 GAP inh -2.3, PAFAH1B3 FP inh 12.0, PAFAH2 FP inh 3.7 and ARFGAP1 inh 2.2.
`COc1ccc(Cl)cc1NC(=O)CN1CCC(n2nnc3ccccc32)CC1` gave PAFAH1B2 FP inh 0.7, pPAFAH FP inh 25.3*, ASAP1 GAP inh 8.4, PAFAH1B3 FP inh 3.7, PAFAH2 FP inh -5.5 and ARFGAP1 inh 18.5.
O=C(COc1ccccc1)N1CCN(S(=O)(=O)c2ccc(Cl)cc2)CC1 was read as PAFAH1B2 FP inh 30.6*, pPAFAH FP inh 5.3, ASAP1 GAP inh 14.1, PAFAH1B3 FP inh -3.4, PAFAH2 FP inh 1.5 and ARFGAP1 inh 8.9.
O=C(COC(=O)C1=COCCO1)Nc1c(F)cccc1F was read as PAFAH1B2 FP inh 0.8, pPAFAH FP inh -2.5, ASAP1 GAP inh 1.4, PAFAH1B3 FP inh 2.1, PAFAH2 FP inh 8.9 and ARFGAP1 inh 11.9.
Cc1ccc(Cl)cc1NCN1C(=O)c2ccccc2C1=O was read as ASAP1 GAP inh -13.6 and ARFGAP1 inh 1.9.
`Oc1c(Cl)cc(Cl)cc1Sc1cc(Cl)cc(Cl)c1O` gave pPAFAH FP inh 76.8*.
COC1=CC(=O)c2c(ccc3ncnc(N)c23)C1=O was read as PAFAH1B2 FP inh 22.1, ASAP1 GAP inh 22.9, PAFAH1B3 FP inh 68.7*, PAFAH2 FP inh 48.1* and ARFGAP1 inh 13.9.
`CCN(CC)c1ccc(NC(=O)COC(=O)c2ccc3ccccc3n2)cc1` gave PAFAH1B2 FP inh -5.0, pPAFAH FP inh 25.5*, ASAP1 GAP inh 8.3, PAFAH1B3 FP inh 7.1, PAFAH2 FP inh -3.9 and ARFGAP1 inh 1.7.
For Cc1ccc(S(=O)(=O)N(CC(=O)NCc2cccnc2)C2CCCCC2)cc1 the results were PAFAH1B2 FP inh 5.0, pPAFAH FP inh 1.1, ASAP1 GAP inh -11.3, PAFAH1B3 FP inh 1.6, PAFAH2 FP inh 0.7 and ARFGAP1 inh -3.3.
`CCN1CCN(Cc2ccc(NC(=O)c3cc(NC(=O)c4ccno4)cc(OC)c3)cc2C(F)(F)F)CC1` gave PAFAH1B2 FP inh -2.0, pPAFAH FP inh -7.0, ASAP1 GAP inh 9.0, PAFAH1B3 FP inh -3.4, PAFAH2 FP inh -10.0 and ARFGAP1 inh 0.7.
Screening Cc1[nH]c2ccccc2c1/C=N/NC(=O)c1cc(-c2ccccc2)n[nH]1 returned pPAFAH FP inh 25.3*, ASAP1 GAP inh -6.4 and ARFGAP1 inh 12.6.
For N/C(=N\OC(=O)c1ccccc1)c1cccnc1 the results were PAFAH1B2 FP inh -2.0, pPAFAH FP inh -1.1, ASAP1 GAP inh -5.6, PAFAH1B3 FP inh 4.8, PAFAH2 FP inh -2.1 and ARFGAP1 inh -1.9.
For O=[N+]([O-])c1ccc(NN=Cc2cccc3ccccc23)nc1 the results were PAFAH1B2 FP inh 1.6, ASAP1 GAP inh 3.4, PAFAH1B3 FP inh 0.9, PAFAH2 FP inh 4.1 and ARFGAP1 inh -12.5.
For O=S(=O)(CCN1CCOCC1)c1ccc(Oc2ccc(S(=O)(=O)CCN3CCOCC3)cc2)cc1 the results were PAFAH1B2 FP inh 6.7, pPAFAH FP inh -8.5, ASAP1 GAP inh 8.3, PAFAH1B3 FP inh 7.9, PAFAH2 FP inh 8.0 and ARFGAP1 inh -7.8.
